Source: ChEMBL document CHEMBL1687804, “Comparative efficacies of human simulated exposures of telavancin and vancomycin against methicillin-resistant Staphylococcus aureus with a range of vancomycin MICs in a murine pneumonia model” (Antimicrob Agents Chemother, 2010)
≈ marks a conversion by molar mass, not a printed value. Calls of active or inactive are those of the source. No cut-off for these calls is given here.

How the values were obtained:
Staphylococcus aureus [1] = assay: Antibacterial activity against hospital-associated methicillin-resistant Staphylococcus aureus isolate 152 by broth microdilution assay; format: functional
Outline: (§1)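 MIC by broth microdilution using dry-form panels, run in triplicate per isolate; modal MIC reported. Isolates were stored at −80°C in skim milk and subcultured twice on Trypticase soy agar with 5% sheep blood at 35°C before use.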

Staphylococcus aureus [2] = assay: Antibacterial activity against hospital-associated methicillin-resistant Staphylococcus aureus isolate 56 (494) by broth microdilution assay; format: functional; outline: as §1
Staphylococcus aureus [3] = assay: Antibacterial activity against community-associated methicillin-resistant Staphylococcus aureus isolate 156 by broth microdilution assay; format: functional; outline: as §1
Staphylococcus aureus [4] = assay: Antibacterial activity against community-associated methicillin-resistant Staphylococcus aureus isolate 145 by broth microdilution assay; format: functional; outline: as §1
Staphylococcus aureus [5] = assay: Antibacterial activity against hospital-associated methicillin-resistant Staphylococcus aureus isolate 336 by broth microdilution assay; format: functional; outline: as §1
Staphylococcus aureus [6] = assay: Antibacterial activity against hospital-associated methicillin-resistant Staphylococcus aureus isolate 360 by broth microdilution assay; format: functional; outline: as §1
Staphylococcus aureus [7] = assay: Antibacterial activity against hospital-associated methicillin-resistant Staphylococcus aureus isolate 412 by broth microdilution assay; format: functional; outline: as §1
Staphylococcus aureus [8] = assay: Antibacterial activity against vancomycin-heteroresistant Staphylococcus aureus isolate 38 (Mu3) by broth microdilution assay; format: functional; outline: as §1
Staphylococcus aureus [9] = assay: Antibacterial activity against vancomycin-heteroresistant Staphylococcus aureus isolate 443 by broth microdilution assay; format: functional; outline: as §1
Staphylococcus aureus [10] = assay: Antibacterial activity against vancomycin-intermediate Staphylococcus aureus isolate 435 by broth microdilution assay; format: functional; outline: as §1
Staphylococcus aureus [11] = assay: Antibacterial activity against vancomycin-intermediate Staphylococcus aureus isolate 440 (A6298) by broth microdilution assay; format: functional; outline: as §1
Staphylococcus aureus [12] = assay: Antibacterial activity against vancomycin-intermediate Staphylococcus aureus isolate 453 (NRS23) by broth microdilution assay; format: functional; outline: as §1
Staphylococcus aureus [13] = assay: Antibacterial activity against vancomycin-intermediate Staphylococcus aureus isolate 454 (NRS404) by broth microdilution assay; format: functional; outline: as §1
Staphylococcus aureus [14] = assay: Antibacterial activity against vancomycin-intermediate Staphylococcus aureus isolate 435 infected in neutropenic BALB/c mouse lung infection model assessed as reduction of CFU at 40 mg/kg, sc administered every 12 hrs measured after 24 hrs; note: unit not given here
Staphylococcus aureus [15] = assay: Antibacterial activity against vancomycin-intermediate Staphylococcus aureus isolate 435 infected in neutropenic BALB/c mouse lung infection model assessed as reduction of CFU at 40 mg/kg, sc administered every 12 hrs measured after 48 hrs; note: unit not given here
Staphylococcus aureus [16] = assay: Antibacterial activity against vancomycin-heteroresistant Staphylococcus aureus isolate 443 infected in neutropenic BALB/c mouse lung infection model assessed as reduction of CFU at 40 mg/kg, sc administered every 12 hrs measured after 24 hrs; note: unit not given here
Staphylococcus aureus [17] = assay: Antibacterial activity against vancomycin-heteroresistant Staphylococcus aureus isolate 443 infected in neutropenic BALB/c mouse lung infection model assessed as reduction of CFU at 40 mg/kg, sc administered every 12 hrs measured after 48 hrs; note: unit not given here
Staphylococcus aureus [18] = assay: Antibacterial activity against vancomycin-heteroresistant Staphylococcus aureus isolate 38 (Mu3) infected in neutropenic BALB/c mouse lung infection model assessed as reduction of CFU at 40 mg/kg, sc administered every 12 hrs measured after 24 hrs
Staphylococcus aureus [19] = assay: Antibacterial activity against vancomycin-intermediate Staphylococcus aureus isolate 440 (A6298) infected in neutropenic BALB/c mouse lung infection model assessed as reduction of CFU at 40 mg/kg, sc administered every 12 hrs measured after 24 hrs
Staphylococcus aureus [20] = assay: Antibacterial activity against vancomycin-intermediate Staphylococcus aureus isolate 453 (NRS23) infected in neutropenic BALB/c mouse lung infection model assessed as reduction of CFU at 40 mg/kg, sc administered every 12 hrs measured after 24 hrs; note: unit not given here
Staphylococcus aureus [21] = assay: Antibacterial activity against vancomycin-intermediate Staphylococcus aureus isolate 440 (A6298) infected in neutropenic BALB/c mouse lung infection model assessed as reduction of CFU at 40 mg/kg, sc administered every 12 hrs measured after 48 hrs
Staphylococcus aureus [22] = assay: Antibacterial activity against vancomycin-intermediate Staphylococcus aureus isolate 453 (NRS23) infected in neutropenic BALB/c mouse lung infection model assessed as reduction of CFU at 40 mg/kg, sc administered every 12 hrs measured after 48 hrs; note: unit not given here
Staphylococcus aureus [23] = assay: Antibacterial activity against vancomycin-intermediate Staphylococcus aureus isolate 454 (NRS404) infected in neutropenic BALB/c mouse lung infection model assessed as reduction of CFU at 40 mg/kg, sc administered every 12 hrs measured after 24 hrs; note: unit not given here
Staphylococcus aureus [24] = assay: Antibacterial activity against vancomycin-intermediate Staphylococcus aureus isolate 454 (NRS404) infected in neutropenic BALB/c mouse lung infection model assessed as reduction of CFU at 40 mg/kg, sc administered every 12 hrs measured after 48 hrs; note: unit not given here
Staphylococcus aureus [25] = assay: Antibacterial activity against hospital-associated methicillin-resistant Staphylococcus aureus isolate 152 infected in neutropenic BALB/c mouse lung infection model assessed as reduction of CFU at 40 mg/kg, sc administered every 12 hrs measured after 24 hrs; note: unit not given here
Staphylococcus aureus [26] = assay: Antibacterial activity against hospital-associated methicillin-resistant Staphylococcus aureus isolate 336 infected in neutropenic BALB/c mouse lung infection model assessed as reduction of CFU at 40 mg/kg, sc administered every 12 hrs measured after 24 hrs; note: unit not given here
Staphylococcus aureus [27] = assay: Antibacterial activity against hospital-associated methicillin-resistant Staphylococcus aureus isolate 360 infected in neutropenic BALB/c mouse lung infection model assessed as reduction of CFU at 40 mg/kg, sc administered every 12 hrs measured after 24 hrs
Staphylococcus aureus [28] = assay: Antibacterial activity against hospital-associated methicillin-resistant Staphylococcus aureus isolate 412 infected in neutropenic BALB/c mouse lung infection model assessed as reduction of CFU at 40 mg/kg, sc administered every 12 hrs measured after 24 hrs; note: unit not given here
Staphylococcus aureus [29] = assay: Antibacterial activity against hospital-associated methicillin-resistant Staphylococcus aureus isolate 336 infected in neutropenic BALB/c mouse lung infection model assessed as reduction of CFU at 40 mg/kg, sc administered every 12 hrs measured after 48 hrs; note: unit not given here
Staphylococcus aureus [30] = assay: Antibacterial activity against community-associated methicillin-resistant Staphylococcus aureus isolate 156 infected in neutropenic BALB/c mouse lung infection model assessed as reduction of CFU at 40 mg/kg, sc administered every 12 hrs measured after 24 hrs; note: unit not given here
Staphylococcus aureus [31] = assay: Antibacterial activity against community-associated methicillin-resistant Staphylococcus aureus isolate 145 infected in neutropenic BALB/c mouse lung infection model assessed as reduction of CFU at 40 mg/kg, sc administered every 12 hrs measured after 24 hrs; note: unit not given here
Staphylococcus aureus [32] = assay: Antibacterial activity against community-associated methicillin-resistant Staphylococcus aureus isolate 145 infected in neutropenic BALB/c mouse lung infection model assessed as reduction of CFU at 40 mg/kg, sc administered every 12 hrs measured after 48 hrs; note: unit not given here
Staphylococcus aureus [33] = assay: Antibacterial activity against hospital-associated methicillin-resistant Staphylococcus aureus isolate 56 (494) infected in neutropenic BALB/c mouse lung infection model assessed as reduction of CFU at 40 mg/kg, sc administered every 12 hrs measured after 24 hrs; note: unit not given here

CCCCCCCCCC(=O)N[C@@H](Cc1c[nH]c2ccccc12)C(=O)N[C@H](CC(N)=O)C(=O)N[C@@H](CC(=O)O)C(=O)N[C@@H]1C(=O)NCC(=O)N[C@@H](CCCN)C(=O)N[C@@H](CC(=O)O)C(=O)N[C@H](C)C(=O)N[C@@H](CC(=O)O)C(=O)NCC(=O)N[C@H](CO)C(=O)N[C@@H]([C@H](C)CC(=O)O)C(=O)N[C@@H](CC(=O)c2ccccc2N)C(=O)O[C@@H]1C
MIC (Staphylococcus aureus [1]): 0.5 µg/mL (≈ 0.309 µM) | MIC (Staphylococcus aureus [2]): 0.5 µg/mL (≈ 0.309 µM) | MIC (Staphylococcus aureus [3]): 0.5 µg/mL (≈ 0.309 µM) | MIC (Staphylococcus aureus [4]): 0.5 µg/mL (≈ 0.309 µM) | MIC (Staphylococcus aureus [5]): 0.5 µg/mL (≈ 0.309 µM) | MIC (Staphylococcus aureus [6]): 0.5 µg/mL (≈ 0.309 µM) | MIC (Staphylococcus aureus [7]): 0.5 µg/mL (≈ 0.309 µM) | MIC (Staphylococcus aureus [8]): 0.5 µg/mL (≈ 0.309 µM) | MIC (Staphylococcus aureus [9]): 0.5 µg/mL (≈ 0.309 µM) | MIC (Staphylococcus aureus [10]): 0.5 µg/mL (≈ 0.309 µM) | MIC (Staphylococcus aureus [11]): 1 µg/mL (≈ 0.617 µM) | MIC (Staphylococcus aureus [12]): 1 µg/mL (≈ 0.617 µM) | MIC (Staphylococcus aureus [13]): 1 µg/mL (≈ 0.617 µM)

O=C(O)c1cn(C2CC2)c2cc(N3CCNCC3)c(F)cc2c1=O [CIPROFLOXACIN]
MIC (Staphylococcus aureus [1]): 0.5 µg/mL (≈ 1.51 µM) | MIC (Staphylococcus aureus [2]): 0.5 µg/mL (≈ 1.51 µM) | MIC (Staphylococcus aureus [3]): ≥ 16 µg/mL | MIC (Staphylococcus aureus [4]): 8 µg/mL (≈ 24.1 µM) | MIC (Staphylococcus aureus [5]): ≥ 16 µg/mL | MIC (Staphylococcus aureus [6]): ≥ 16 µg/mL | MIC (Staphylococcus aureus [7]): ≥ 16 µg/mL | MIC (Staphylococcus aureus [8]): ≥ 16 µg/mL | MIC (Staphylococcus aureus [9]): ≥ 16 µg/mL | MIC (Staphylococcus aureus [10]): ≥ 16 µg/mL | MIC (Staphylococcus aureus [11]): ≥ 16 µg/mL | MIC (Staphylococcus aureus [12]): ≥ 16 µg/mL | MIC (Staphylococcus aureus [13]): ≥ 16 µg/mL

CCC[C@@H]1C[C@@H](C(=O)N[C@@H]([C@H]2O[C@H](SC)[C@H](O)[C@@H](O)[C@H]2O)[C@H](C)Cl)N(C)C1 [CLINDAMYCIN]
MIC (Staphylococcus aureus [1]): 0.125 µg/mL (≈ 0.294 µM) | MIC (Staphylococcus aureus [2]): 0.25 µg/mL (≈ 0.588 µM) | MIC (Staphylococcus aureus [3]): ≤ 0.5 µg/mL | MIC (Staphylococcus aureus [4]): ≥ 8 µg/mL | MIC (Staphylococcus aureus [5]): ≥ 8 µg/mL | MIC (Staphylococcus aureus [6]): ≥ 8 µg/mL | MIC (Staphylococcus aureus [7]): ≤ 0.5 µg/mL | MIC (Staphylococcus aureus [8]): ≥ 8 µg/mL | MIC (Staphylococcus aureus [9]): ≥ 8 µg/mL | MIC (Staphylococcus aureus [10]): ≤ 0.5 µg/mL | MIC (Staphylococcus aureus [11]): ≥ 8 µg/mL | MIC (Staphylococcus aureus [12]): ≥ 8 µg/mL | MIC (Staphylococcus aureus [13]): ≤ 0.5 µg/mL

CCCCCCCCCCNCCN[C@@]1(C)C[C@H](O[C@H]2[C@H](Oc3c4cc5cc3Oc3ccc(cc3Cl)[C@@H](O)[C@@H](NC(=O)[C@@H](CC(C)C)NC)C(=O)N[C@@H](CC(N)=O)C(=O)N[C@H]5C(=O)N[C@H]3C(=O)N[C@H](C(=O)N[C@H](C(=O)O)c5cc(O)c(CNCP(=O)(O)O)c(O)c5-c5cc3ccc5O)[C@H](O)c3ccc(c(Cl)c3)O4)O[C@H](CO)[C@@H](O)[C@@H]2O)O[C@@H](C)[C@H]1O [TELAVANCIN]
MIC (Staphylococcus aureus [1]): 0.25 µg/mL (≈ 0.142 µM) | MIC (Staphylococcus aureus [2]): 0.5 µg/mL (≈ 0.285 µM) | MIC (Staphylococcus aureus [3]): 0.5 µg/mL (≈ 0.285 µM) | MIC (Staphylococcus aureus [4]): 0.5 µg/mL (≈ 0.285 µM) | MIC (Staphylococcus aureus [5]): 0.5 µg/mL (≈ 0.285 µM) | MIC (Staphylococcus aureus [6]): 0.5 µg/mL (≈ 0.285 µM) | MIC (Staphylococcus aureus [7]): 0.5 µg/mL (≈ 0.285 µM) | MIC (Staphylococcus aureus [8]): 0.5 µg/mL (≈ 0.285 µM) | MIC (Staphylococcus aureus [9]): 0.5 µg/mL (≈ 0.285 µM) | MIC (Staphylococcus aureus [10]): 1 µg/mL (≈ 0.57 µM) | MIC (Staphylococcus aureus [11]): 1 µg/mL (≈ 0.57 µM) | MIC (Staphylococcus aureus [12]): 1 µg/mL (≈ 0.57 µM) | MIC (Staphylococcus aureus [13]): 1 µg/mL (≈ 0.57 µM) | Activity (Staphylococcus aureus [14]): Active | Activity (Staphylococcus aureus [15]): inactive | Activity (Staphylococcus aureus [16]): Active | Activity (Staphylococcus aureus [17]): inactive | Activity (Staphylococcus aureus [18]): Active | Activity (Staphylococcus aureus [19]): Active | Activity (Staphylococcus aureus [20]): Active | Activity (Staphylococcus aureus [21]): Active | Activity (Staphylococcus aureus [22]): Active | Activity (Staphylococcus aureus [23]): Active | Activity (Staphylococcus aureus [24]): Active | Activity (Staphylococcus aureus [25]): Active | Activity (Staphylococcus aureus [26]): Active | Activity (Staphylococcus aureus [27]): Active | Activity (Staphylococcus aureus [28]): Active | Activity (Staphylococcus aureus [29]): inactive | Activity (Staphylococcus aureus [30]): Active | Activity (Staphylococcus aureus [31]): Active | Activity (Staphylococcus aureus [32]): inactive | Activity (Staphylococcus aureus [33]): Active

CN(C)c1cc(NC(=O)CNC(C)(C)C)c(O)c2c1C[C@H]1C[C@H]3[C@H](N(C)C)C(O)=C(C(N)=O)C(=O)[C@@]3(O)C(O)=C1C2=O [TIGECYCLINE]
MIC (Staphylococcus aureus [1]): 0.25 µg/mL (≈ 0.427 µM) | MIC (Staphylococcus aureus [2]): 0.5 µg/mL (≈ 0.854 µM) | MIC (Staphylococcus aureus [3]): 0.125 µg/mL (≈ 0.213 µM) | MIC (Staphylococcus aureus [4]): 0.25 µg/mL (≈ 0.427 µM) | MIC (Staphylococcus aureus [5]): 0.5 µg/mL (≈ 0.854 µM) | MIC (Staphylococcus aureus [6]): 0.25 µg/mL (≈ 0.427 µM) | MIC (Staphylococcus aureus [7]): 0.25 µg/mL (≈ 0.427 µM) | MIC (Staphylococcus aureus [8]): 0.5 µg/mL (≈ 0.854 µM) | MIC (Staphylococcus aureus [9]): 0.25 µg/mL (≈ 0.427 µM) | MIC (Staphylococcus aureus [10]): 0.25 µg/mL (≈ 0.427 µM) | MIC (Staphylococcus aureus [11]): 0.125 µg/mL (≈ 0.213 µM) | MIC (Staphylococcus aureus [12]): 0.125 µg/mL (≈ 0.213 µM) | MIC (Staphylococcus aureus [13]): 0.125 µg/mL (≈ 0.213 µM)
